In ChEMBL document CHEMBL1154366, “1,2-Diamines as inhibitors of co-activator associated arginine methyltransferase 1 (CARM1)” (Bioorg Med Chem Lett, 2009):

Legend:
[1] = target: T1, Histone-arginine methyltransferase CARM1 (Mus musculus, UniProt Q9WVG6); experiment: Inhibition of N-terminal His-tagged mouse recombinant CARM1 expressed in Sf9 cells by microbeta counting
T1 sequence (Q9WVG6 whole entry): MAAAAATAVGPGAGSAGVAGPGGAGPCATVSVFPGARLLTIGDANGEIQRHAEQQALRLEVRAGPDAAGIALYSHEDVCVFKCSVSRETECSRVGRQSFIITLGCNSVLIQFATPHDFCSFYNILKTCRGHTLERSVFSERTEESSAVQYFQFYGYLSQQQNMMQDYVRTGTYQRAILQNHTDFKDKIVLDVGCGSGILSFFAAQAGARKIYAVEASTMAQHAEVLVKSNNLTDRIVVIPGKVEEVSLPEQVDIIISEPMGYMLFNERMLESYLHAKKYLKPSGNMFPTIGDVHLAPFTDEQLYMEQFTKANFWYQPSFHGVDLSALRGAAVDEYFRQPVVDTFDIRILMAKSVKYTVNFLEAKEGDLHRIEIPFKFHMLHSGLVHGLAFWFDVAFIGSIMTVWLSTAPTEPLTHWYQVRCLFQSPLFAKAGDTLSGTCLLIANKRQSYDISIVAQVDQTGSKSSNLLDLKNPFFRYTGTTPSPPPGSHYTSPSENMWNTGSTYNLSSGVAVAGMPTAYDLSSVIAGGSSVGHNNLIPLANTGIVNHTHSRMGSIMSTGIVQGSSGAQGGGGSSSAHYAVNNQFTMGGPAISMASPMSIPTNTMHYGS
Summary of the method: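 Recombinant CARM1 with histone H3 substrate, in Tris-HCl pH 9. Enzyme pre-incubated with compound for 10 min at RT. [3H]SAM (20% labelled, 0.033 mCi/ml) and H3 were added, then 15 min at 30 °C. Quenched with SAH and spotted on P30 filtermat. Washed twice with 10% TCA and once with 95% ethanol, then wax scintillant counting. Values are means of at least two experiments.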

Rattus norvegicus [2] = experiment: (§1) Clearance in iv dosed rat; format: ADME, organism-based; settings: in vivo
Rattus norvegicus [3] = experiment: (§2) Volume of distribution at steady state in iv dosed rat; format: ADME, organism-based; settings: in vivo
Rattus norvegicus [4] = experiment: (§3) Half life in iv dosed rat; format: ADME, organism-based; settings: in vivo
[5] = as §1; format: ADME, organism-based; settings: in vivo
[6] = as §2; format: ADME, organism-based; settings: in vivo, read-out: Vdss
[7] = as §3; format: ADME, organism-based; settings: in vivo
[8] = Bioavailability in rat; format: ADME, organism-based; settings: in vivo
[9] = target: Protein arginine N-methyltransferase 1 (Homo sapiens, UniProt Q99873); experiment: Inhibition of N-terminal GST-tagged human recombinant PRMT1 expressed in Escherichia coli by microbeta counting
Sequence of Protein arginine N-methyltransferase 1 (Q99873 whole entry): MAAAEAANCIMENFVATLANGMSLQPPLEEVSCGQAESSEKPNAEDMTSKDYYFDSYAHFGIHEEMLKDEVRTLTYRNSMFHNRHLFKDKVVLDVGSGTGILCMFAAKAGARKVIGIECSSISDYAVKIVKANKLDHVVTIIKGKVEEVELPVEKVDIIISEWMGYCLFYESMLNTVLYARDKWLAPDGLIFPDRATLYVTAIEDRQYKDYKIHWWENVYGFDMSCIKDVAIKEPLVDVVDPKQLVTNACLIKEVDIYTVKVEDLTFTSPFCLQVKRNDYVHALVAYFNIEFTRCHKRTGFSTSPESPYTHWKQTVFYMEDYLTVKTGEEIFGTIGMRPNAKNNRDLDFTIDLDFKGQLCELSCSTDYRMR
Summary of the method: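 GST-tagged human PRMT1 made in E. coli, with recombinant histone H4 as substrate, in Tris-HCl pH 9. Enzyme pre-incubated with compound for 10 min at RT. [3H]SAM (20% labelled, 0.033 mCi/ml) and H4 were added, then 15 min at 30 °C. Stopped with SAH and spotted onto P30 filtermat. Washed with 10% TCA and 95% ethanol, then scintillation-counted.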

[10] = target: T2, Histone-lysine N-methyltransferase SETD7 (Homo sapiens, UniProt Q8WTS6); experiment: Inhibition of N-terminal His-tagged human recombinant SET7/9 expressed in Escherichia coli by microbeta counting
T2 sequence (Q8WTS6 whole entry): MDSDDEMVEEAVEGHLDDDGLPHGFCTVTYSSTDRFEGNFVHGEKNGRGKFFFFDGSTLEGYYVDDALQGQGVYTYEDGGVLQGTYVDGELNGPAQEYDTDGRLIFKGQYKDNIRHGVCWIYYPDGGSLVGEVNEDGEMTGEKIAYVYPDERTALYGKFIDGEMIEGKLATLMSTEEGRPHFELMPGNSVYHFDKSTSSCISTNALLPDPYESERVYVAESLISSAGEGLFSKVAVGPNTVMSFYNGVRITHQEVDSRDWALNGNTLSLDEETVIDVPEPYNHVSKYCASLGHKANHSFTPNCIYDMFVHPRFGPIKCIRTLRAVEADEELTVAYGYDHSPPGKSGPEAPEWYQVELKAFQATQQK
Summary of the method: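 His-tagged human SET9 made in E. coli, with histone H3 substrate, in Tris-HCl pH 9. Compound and enzyme pre-incubated for 10 min at RT. [3H]SAM (20% labelled, 0.011 mCi/ml) and H3 were added, then 45 min at 37 °C. Reaction stopped and transferred to a flashplate. Washed twice with 10% TCA, dried and counted.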

IC50 [1]	Compound	further results
1 µM	COc1ccccc1CNC(=O)c1cc(C(F)(F)F)nn1-c1cccc(CNCCN)c1	–
> 10 µM	CNCCNCc1cccc(-n2nc(C(F)(F)F)cc2C(=O)NCc2ccccc2N)c1	–
1.8 µM	CNCCNCc1cccc(-n2nc(C(F)(F)F)cc2C(=O)NCCc2c[nH]c3ccccc23)c1	–
1.61 µM	CCc1ccccc1CNC(=O)c1cc(C(F)(F)F)nn1-c1cccc(CNCCNC)c1	–
6.5 µM	CNCCNCc1cccc(-n2nc(C(F)(F)F)cc2C(=O)NCc2ccccc2OC(F)(F)F)c1	–
–	COc1ccccc1CNC(=O)c1cc(C(F)(F)F)nn1-c1cccc(CNC(=O)[C@H](C)N)c1	CL (Rattus norvegicus [2]): 1430 mL/min/kg; Vdss (Rattus norvegicus [3]): 33.6 L/kg; t1/2 (Rattus norvegicus [4]): 4.2 min
–	CNCCNCc1cccc(-n2nc(C(F)(F)F)cc2-c2nnc(-c3ccccc3OC)o2)c1	clearance [5]: 36.7 mL/min/kg; Vd [6]: 0.6 L/kg; half-life [7]: 1.8 h; bioavailability [8]: 3%
7.9 µM	COc1ccccc1CNC(=O)c1cc(C(F)(F)F)nn1-c1cccc(CNCCN(C)C)c1	–
> 20 µM	CNCCNCc1cc(-n2nc(C(F)(F)F)cc2C(=O)NCc2ccccc2OC)cc(C(F)(F)F)c1	–
> 20 µM	COc1ccccc1CNC(=O)c1cc(C(F)(F)F)nn1-c1cccc(CCNC(=O)[C@H](C)N)c1	–
> 20 µM	COc1ccccc1CNC(=O)c1cc(C(F)(F)F)nn1-c1cccc(-c2n[nH]c([C@H](C)N)n2)c1	–
7.7 µM	CCNCCNCc1cccc(-n2nc(C(F)(F)F)cc2C(=O)NCc2ccccc2OC)c1	–
4.5 µM	COc1ccccc1CNC(=O)c1cc(C(F)(F)F)nn1-c1cccc(CNC(=S)[C@H](C)N)c1	–
4.7 µM	CNCCNCc1cccc(-n2nc(C(F)(F)F)cc2C(=O)NCc2nc3ccccc3n2C)c1	–
0.71 µM	CNCCNCc1cccc(-n2nc(C(F)(F)F)cc2C(=O)NCc2cccc3c2OCCO3)c1	–
> 20 µM	COc1ccccc1CNC(=O)c1cc(C(F)(F)F)nn1-c1cccc(CNC(=O)[C@H](C)O)c1	–

IC50 [1]	Compound	further results
0.2 µM	CNCCNCc1cccc(-n2nc(C(F)(F)F)cc2C(=O)NCc2ccccc2OC)c1	clearance [5]: 20 mL/min/kg; Vd [6]: 1.4 L/kg; half-life [7]: 2.1 h; bioavailability [8]: 4%; IC50 [9]: > 100 µM; IC50 [10]: > 100 µM
5.6 µM	CNCCNCc1cc(-n2nc(C(F)(F)F)cc2C(=O)NCc2ccccc2OC)ccc1F	–
0.71 µM	CNCCNCc1cccc(-n2nc(C(F)(F)F)cc2C(=O)NCc2cc(F)ccc2OC)c1	–
> 10 µM	CNCCNCc1ccc2c(c1)n1nc(C(F)(F)F)cc1c(=O)n2Cc1ccccc1OC	–
> 10 µM	CNCCNCc1cccc(-n2nc(C(F)(F)F)cc2C(=O)NCc2ccccc2)c1	–
> 20 µM	CNCCNC(=O)c1cccc(-n2nc(C(F)(F)F)cc2C(=O)NCc2ccccc2OC)c1	–
0.9 µM	CCOc1ccccc1CNC(=O)c1cc(C(F)(F)F)nn1-c1cccc(CNCCNC)c1	clearance [5]: 20 mL/min/kg; Vd [6]: 0.1 L/kg; half-life [7]: 0.5 h; bioavailability [8]: 2%
3.35 µM	CNCCNCc1cccc(-n2nc(C(F)(F)F)cc2C(=O)NCc2c(OC)ccc3ccccc23)c1	–
4.3 µM	CNCCNCc1cccc(-n2nc(C(F)(F)F)cc2C(=O)NCc2nc3ccccc3[nH]2)c1	–
13.1 µM	CNCCNCc1cccc(-n2nc(C(F)(F)F)cc2C(=O)NCc2ccccc2C)c1	–
3.6 µM	CNCCNCc1cccc(-n2nc(C(F)(F)F)cc2C(=O)NCC2CCCCC2)c1	–
21 µM	CNCCNC(C)c1cccc(-n2nc(C(F)(F)F)cc2C(=O)NCc2ccccc2OC)c1 (stereo unspecified)	–
> 20 µM	COc1ccccc1CNC(=O)c1cc(C(F)(F)F)nn1-c1cccc(-c2noc([C@H](C)N)n2)c1	–
> 20 µM	COc1ccccc1CNC(=O)c1cc(C(F)(F)F)nn1-c1cccc(CNC2CCNC2)c1 (stereo unspecified)	–
0.32 µM	CNCCNCc1cccc(-n2nc(C(F)(F)F)cc2C(=O)NCc2cccc3ccccc23)c1	clearance [5]: 38.3 mL/min/kg; Vd [6]: 0.2 L/kg; half-life [7]: 1.4 h; bioavailability [8]: 3%
7.94 µM	CNCCNCc1cc(-n2nc(C(F)(F)F)cc2C(=O)NCc2ccccc2OC)ccc1C	–
